In ChEMBL document CHEMBL4480427, “Further insights of selenium-containing analogues of WC-9 against Trypanosoma cruzi” (Bioorg Med Chem, 2019):
Activity calls are given as the source filed them. The calls are words filed in the database; no cut-off is given here.

What was measured:
[1] = Cytotoxicity against African green monkey Vero cells after 72 hrs by Alamar Blue assay; type: cell-based; conditions: chlorocebus sabaeus, read-out: ED50
How it was run: (§1)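 Vero cells treated 72 h at 35 °C, 7% CO2, in quadruplicate wells, with untreated host-cell and DMSO toxicity controls. Alamar Blue was added at 10% of culture volume for 6 h at 35 °C, and absorbance read at 570 and 600 nm. Cytotoxicity was also scored by cell detachment under optical microscopy. Three biological replicates of 4 technical replicates each.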

Trypanosoma cruzi [2] = assay: Antitrypanosomal activity against tdTomato red expressing Trypanosoma cruzi CL amastigotes infected in gamma-irradiated African green monkey Vero cells assessed as inhibition of parasite growth at 10 uM after 72 hrs by fluorescence assay relative to untreated control; type: functional; conditions: light or radiation study, read-out: GI
Trypanosoma cruzi [3] = assay: Antitrypanosomal activity against tdTomato red expressing Trypanosoma cruzi CL amastigotes infected in gamma-irradiated African green monkey Vero cells assessed as inhibition of parasite growth at 1 uM after 72 hrs by fluorescence assay relative to untreated control; type: functional; conditions: light or radiation study, read-out: GI
Trypanosoma cruzi [4] = assay: Antitrypanosomal activity against tdTomato red expressing Trypanosoma cruzi CL amastigotes infected in gamma-irradiated African green monkey Vero cells after 72 hrs by fluorescence assay; type: functional; conditions: light or radiation study, read-out: ED50 (the source's name)
How it was run: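 Gamma-irradiated (2,000 Rads) Vero cells, 3.4 × 10^4/well in RPMI with 10% FBS, held overnight at 35 °C, 7% CO2. Infected 5 h with 3.4 × 10^5 tdTomato CL trypomastigotes/well, then washed. Compounds were serially diluted 1.56–25 µM in quadruplicate, with benznidazole reference at 0.39–6.25 µM. Fluorescence read 72 h post-infection. ED50 by non-linear regression, mean ± S.D. of 3 biological replicates.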

Vero [5] = assay: Cytotoxicity against African green monkey Vero cells at 20 uM after 72 hrs by Alamar Blue assay; type: cell-based; conditions: chlorocebus sabaeus; how it was run: as §1
Vero [6] = assay: Cytotoxicity against African green monkey Vero cells at 15 to 20 uM after 72 hrs by Alamar Blue assay; type: cell-based; conditions: chlorocebus sabaeus; how it was run: as §1
Trypanosoma cruzi [7] = assay: Antitrypanosomal activity against tdTomato red expressing Trypanosoma cruzi CL amastigotes infected in gamma-irradiated African green monkey Vero cells assessed as inhibition of parasite growth at 6 uM after 72 hrs by fluorescence assay relative to untreated control; type: functional, organism-based

N#CCCOc1ccc(Oc2ccccc2)cc1
CC50 at 72 h [1]: > 20 µM

FC(F)(F)SCCOc1ccc(Oc2ccccc2)cc1
CC50 at 72 h [1]: > 20 µM | inhibition of growth at 10 µM (Trypanosoma cruzi [2]): 12%

N#CCCCOc1ccc(Oc2ccccc2)cc1
CC50 at 72 h [1]: > 20 µM

FC(F)(F)[Se]CCOc1ccc(Oc2ccccc2)cc1
inhibition of growth at 1 µM (Trypanosoma cruzi [3]): 6.7% | CC50 at 72 h [1]: > 20 µM | EC50 (Trypanosoma cruzi [4]): > 1 µM

N#C[Se]CCOc1ccccc1
Activity (Vero [5]): Toxic

O=C(Cn1ccnc1[N+](=O)[O-])NCc1ccccc1 [BENZNIDAZOLE]
CC50 at 72 h [1]: > 10 µM

N#C[Se]CCOc1ccc([N+](=O)[O-])cc1
Activity (Vero [6]): Toxic

FC(F)(F)[Se]CCOc1cccc(Oc2ccccc2)c1
inhibition of growth at 1 µM (Trypanosoma cruzi [3]): 30.9% | CC50 at 72 h [1]: > 20 µM

N#C[Se]CC1Cc2ccc(Oc3ccccc3)cc2O1 (racemic)
CC50 at 72 h [1]: > 20 µM | EC50 (Trypanosoma cruzi [4]): 0.0939 µM

N#CSCCOc1ccccc1Oc1ccccc1
CC50 at 72 h [1]: > 20 µM | inhibition of growth at 10 µM (Trypanosoma cruzi [2]): 33%

N#C[Se]CCOc1ccccc1Oc1ccccc1
CC50 at 72 h [1]: > 20 µM | inhibition of growth at 10 µM (Trypanosoma cruzi [2]): 33%

COc1ccc(OCC[Se]C#N)cc1
growth inhibition (GI) (Trypanosoma cruzi [7]): inactive | Activity (Vero [6]): Toxic

FC(F)(F)SCCOc1cccc(Oc2ccccc2)c1
CC50 at 72 h [1]: > 20 µM | EC50 (Trypanosoma cruzi [4]): > 10 µM
